The list is not random: actives were taken first. Their share in the collection is about 2.3%.
UCH37 inh – inhibitors of human UCH37 deubiquitinase, primary screen, biochemical, Ub-AMC cleavage, fluorescence. Ubiquitin carboxyl-terminal hydrolase isozyme L5 (Homo sapiens), Q9Y5K5. purified proteasome/UCH37. inhibition, % (test concentration not listed). 330,000 compounds, 0.33% hits. AID 588478, 2011;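 active means mean inhibition over replicate wells above about 20%, limit read from the data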;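 further: 0% = compound-free wells with enzyme and 100% = wells lacking proteasome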
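Material: human UCH37 enzyme supplied as purified proteasome complex / Amount: 0.15 nM proteasome as dispensed / Buffer or medium: pH 7.4 Tris-HCl (50 mM) with ovalbumin, ATP-MgCl2, DTT / Times: preincubation 30 min, reaction 25 min, room temperature / Technique: AMC fluorescence from Ub-AMC cleavage, excitation 355 nm, emission 460 nm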
UBC13 polyUb – UBC13 polyubiquitin chain formation inhibitors, primary screen, biochemical, TR-FRET, uHTS; Ubiquitin-conjugating enzyme E2 N (Homo sapiens), P61088; 330,000 compounds, 0.47% hits; inhibition, % at 20 µM; in the data active means inhibition above about 45%, passing the limit was not always enough
Target sequence (P61088 whole entry, looked up): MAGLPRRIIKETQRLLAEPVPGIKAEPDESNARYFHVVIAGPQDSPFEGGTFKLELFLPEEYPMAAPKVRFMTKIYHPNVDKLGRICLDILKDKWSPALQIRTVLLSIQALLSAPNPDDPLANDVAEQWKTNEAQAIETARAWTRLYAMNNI
Fh CTSL1 inh – Fasciola hepatica cathepsin L1 inhibitors, primary screen, counter-screen for PFM18AAP inhibitor project, biochemical, QFRET, fluorogenic peptide substrate; recombinant F. hepatica cathepsin L1, Z-Leu-Arg-MCA fluorescence; inhibition, % at 5.96 µM; 300,000 compounds, 0.49% hits; AID 1906, 2009;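 active means inhibition above the mean of all tested compounds plus 3 SD, set per screening campaign, cut at about 17% in these data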;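 further: 0% = plate median of test compound wells and 100% = 1 µM Z-Phe-Ala-diazomethylketone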
PREPL inhibitor – PREPL enzyme inhibitors, primary screen, biochemical, fluorescence polarization; Prolyl endopeptidase-like (Homo sapiens), Q4J6C6; recombinant PREPL, fluorescence polarization activity-based probe; inhibition, % at 5.96 µM; 320,000 compounds, 0.68% hits; in the data active means inhibition above about 43%;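 further: 0% = enzyme with DMSO and 100% = wells lacking enzyme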
PP1 inh – PP1-alpha phosphatase inhibitors, primary screen, counter-screen for PP5 inhibitor project, biochemical, fluorescence, OMFP substrate, single point. Serine/threonine-protein phosphatase PP1-alpha catalytic subunit (Homo sapiens), P62136. purified PP1alpha. inhibition, % at 6.7 µM. 320,000 compounds, 0.9% hits. AID 2235, 2010;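 active means inhibition above the mean inhibition of all tested compounds plus 3 SD, computed separately for each screening campaign, cut at about 15% in these data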
Target sequence (P62136 whole entry, looked up): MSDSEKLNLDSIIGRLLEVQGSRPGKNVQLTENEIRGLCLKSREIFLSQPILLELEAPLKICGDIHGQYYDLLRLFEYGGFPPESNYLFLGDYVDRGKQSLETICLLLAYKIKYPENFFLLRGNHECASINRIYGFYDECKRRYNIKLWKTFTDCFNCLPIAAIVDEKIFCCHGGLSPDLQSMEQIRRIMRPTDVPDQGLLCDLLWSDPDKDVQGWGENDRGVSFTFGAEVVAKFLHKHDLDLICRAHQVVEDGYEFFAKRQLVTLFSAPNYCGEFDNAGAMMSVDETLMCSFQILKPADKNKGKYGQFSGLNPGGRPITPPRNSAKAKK
PP5 inh – PP5 phosphatase inhibitors, primary screen, biochemical, fluorescence; Serine/threonine-protein phosphatase 5 (Homo sapiens), P53041; purified PP5c, OMFP substrate fluorescence; inhibition, % at 6.7 µM; 320,000 compounds, 0.18% hits; AID 1987, 2009;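 active means inhibition above the campaign's mean inhibition across all tested compounds plus 3 SD, cut at about 9.5% in these data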;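 further: 0% = DMSO only and 100% = 100 µM cantharidin control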
* = called active by the depositor; . = no result shown.

SMILES | UCH37 inh | UBC13 polyUb | Fh CTSL1 inh | PREPL inhibitor | PP1 inh | PP5 inh
Nc1nnnn1CC(=O)NN=Cc1ccc(-c2cccc(Cl)c2)o1 | -49 | . | . | . | . | .
O=C(NCS(=O)(=O)c1ccccc1)c1ccccc1 | 3 | 4 | 30* | -1 | 1 | 0
CC(C(=O)NNS(=O)(=O)c1cccc(C(F)(F)F)c1)n1nnc(N2CCOCC2)n1 (stereo not given) | 5 | -3 | 59* | 14 | -1 | 2
CCCCNc1ccc(C(CC(N)=O)NC(=O)Cc2cccc3ccccc23)cc1[N+](=O)[O-] (stereo not given) | 3 | -46 | 0 | 10 | 1 | -3
CN1CCN(C2=C(NS(=O)(=O)c3ccccc3)C(=O)c3ccccc3C2=O)CC1 | 12 | -82 | 10 | 22 | 8 | -6
COc1ccc(C2CC(c3ccccc3)=NN2C(=O)COC(=O)CNC(=O)c2ccccc2)cc1 (stereo not given) | 0 | 18 | 31* | 2 | -4 | 6
O=C(CCl)Nc1ccc(Oc2cnc3ccccc3n2)cc1 | 1 | -6 | 23* | 4 | -2 | 0
C=CCN1C=C2C(=O)C(C)(OC(=O)CCC(=O)OC)C(=O)C=C2C=C1C1CC1 (stereo not given) | 5 | -32 | -2 | 20 | -3 | 9
CCCOc1ccc(OCCSc2ncccn2)cc1 | 1 | 7 | 3 | -7 | 16* | 2
CON=C(C)CCS(=O)(=O)c1ccccc1 | -1 | . | . | . | . | .
Cn1cc(C(=O)c2ccc(Cl)cc2Cl)cc1C(=O)NN=C(N)COc1ccc(Cl)cc1 | 1 | . | . | . | . | .
ON=C(CCc1ccccc1)C1(O)CCCCC1 | -1 | . | . | . | . | .
O=C(/C=C/c1ccccc1)NNC1=NS(=O)(=O)c2ccccc21 | 23* | -17 | 8 | 4 | -5 | 1
O=C(Nc1ccc([N+](=O)[O-])cc1)Nc1ccc(OC(F)F)c(Cl)c1 | 4 | . | 5 | 17 | 17* | 9
COc1ccc(C(=O)C2CCN(CC(=O)NCc3ccccc3)CC2)cc1 | 1 | -5 | -2 | 3 | 2 | 2
O=c1ccsn1Cc1ccccc1 | 2 | 0 | 24* | 4 | 1 | 1
O=C(Cc1nnc(NC(=O)c2ccccc2)s1)NN=Cc1ccc(O)c(O)c1 | 2 | . | . | . | . | .
CC(C)CC1Nc2ncnc(N3CCN(c4ccccn4)CC3)c2N(Cc2ccc(Br)cc2)C1=O (stereo not given) | 4 | -15 | 1 | -8 | 17* | 2
COc1cc(C=NNC(=O)c2nnn(-c3nonc3N)c2C(C)C)ccc1O | 4 | . | . | . | . | .
C#Cc1ccc([C@@H]2C=C(C(=O)N3CCOCC3)O[C@H](OCC)[C@H]2CCCO)cc1 | 27* | -8 | -1 | 11 | 0 | 3
O=C(O)c1cc(N2N=C(C(F)(F)F)/C(=C/C=C/c3ccco3)C2=O)ccc1Cl | 21* | . | . | . | . | .
O=S1(=O)N=C(N(CCO)N=Cc2ccc(Cl)cc2)c2ccccc21 | -43 | . | . | . | . | .
O=C(NN=Cc1ccccn1)c1cccc(C(=O)NN=Cc2ccccn2)n1 | 0 | . | . | . | . | .
CC(=NNC(=S)Nc1ccc(C(C)C)cc1)c1ccc2c(c1)OCO2 | 2 | . | . | . | . | .
COc1ccc(C(C[N+](=O)[O-])c2c(-c3ccccc3)cc3ccccn23)c(OC)c1 (stereo not given) | . | -14 | -1 | 5 | 17* | -3
SMILES | UCH37 inh | UBC13 polyUb | Fh CTSL1 inh | PREPL inhibitor | PP1 inh | PP5 inh
O=S(=O)(NN=Cc1ccc(N2CCOCC2)cc1)c1ccc(Br)cc1 | 2 | . | . | . | . | .
N#Cc1cc(O)c(-n2nnc3ccccc32)cc1C#N | -14 | 6 | 7 | 4 | -4 | 0
CCc1cccc2c(C(=O)CCl)c[nH]c12 | 7 | 6 | 35* | 6 | 0 | -1
CC(=O)c1c(C)oc2c1C(=O)c1ccccc1C2=O | 8 | . | 7 | -4 | -2 | 3
O=C(NN=Cc1cc([N+](=O)[O-])c(N2CCOCC2)cc1N1CCOCC1)c1cccnc1 | 23* | . | . | . | . | .
CC(=O)Nc1ccc(S(=O)(=O)N2CCN(c3ccc(C)c(Cl)c3)CC2)cc1 | 1 | 0 | 20* | -74 | -2 | 4
CN1C(=O)CC(N2CCC(c3nc4ccccc4s3)CC2)C1=O (stereo not given) | 4 | 2 | 19* | 18 | 4 | 4
Cc1ccc(S(=O)(=O)NN=Cc2ccc3c(c2)OCO3)cc1 | 7 | . | . | . | . | .
COc1ccc(CCN/C=C2/CC(=O)NC2=O)cc1OC | 2 | 2 | 25* | -5 | 1 | 2
O=C(NCc1cccs1)c1nc2c(nnn2Cc2ccccc2Cl)c(=O)[nH]1 | 0 | . | 4 | -1 | 21* | 2
CC(Cl)c1cc(-c2ncc(C(F)(F)F)cc2Cl)no1 (stereo not given) | 30* | 5 | 3 | 7 | -3 | 0
O=C(COC(=O)c1ccccn1)Nc1ccc2c(c1)OCCO2 | 0 | 2 | . | 0 | . | .
COc1ccc(C(N)c2nccc3cc(OC)c(OC)cc23)cc1OC (stereo not given) | -2 | -34 | 26* | 7 | -4 | 3
Cc1ccccc1-n1c(SCc2csc(Nc3ccccc3)n2)nnc1-c1cccnc1 | 3 | 2 | -3 | 27 | 1 | 4
COc1ccc2c(c1)CCC2=NOC(=O)c1cccc(C)c1 | 1 | . | . | . | . | .
CCN(CC)CCN1CCn2c3c(c4cc(C)ccc42)CCCC31 (stereo not given) | 2 | -12 | 3 | 52* | 1 | 0
CCOC(=O)NC(=O)/C(C#N)=C\Nc1sccc1C(=O)OC | 28* | -7 | -3 | 11 | -8 | -5
Cc1cccc2c1NC(=O)C2=O | 2 | . | . | . | . | .
COc1cccc(C2CC(c3cccc(OC)c3)n3nc(N)nc3N2)c1 (stereo not given) | 2 | -1 | 3 | 30 | -6 | 4
CCNC(=O)C1CCCN1C(=O)C(CCCN=C(N)N)NC(=O)C(CC(C)C)NC(=O)C(Cc1cn(Cc2ccccc2)cn1)NC(=O)C(Cc1ccc(O)cc1)NC(=O)C(CO)NC(=O)C(Cc1c[nH]c2ccccc12)NC(=O)C(Cc1cnc[nH]1)NC(=O)C1CCC(=O)N1 (stereo not given) | 4 | 13 | 40* | 24 | -3 | -1
Cc1ccccc1NS(=O)(=O)c1cc(C(=O)NCc2ccncc2)ccc1Cl | 4 | 5 | -1 | 17 | -6 | 2
CC(=NNC(=O)CNc1ccc(Cl)cc1C)c1ccc(C)cc1 | 34* | . | . | . | . | .
COc1cc(C=NNC(=O)c2ccccn2)ccc1OC(=O)c1ccccc1Br | 4 | . | . | . | . | .
N#CCC(=O)Nc1ccc(C(=O)OCC(=O)Nc2ccc3ccccc3c2)cc1 | 1 | -25 | . | -26 | 15* | 1

Compound activity (PubChem)
